In ChEMBL document CHEMBL1154716, “Synthesis of some new S-triazine based chalcones and their derivatives as potent antimicrobial agents” (2010):
The source made the active and inactive calls.

Assays:
Listeria monocytogenes [1] = experiment: Antimicrobial activity against Listeria monocytogenes after 24 hrs by microdilution technique; assay type: functional
Procedure, shortened: (§1)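 Broth microdilution in LB medium. Inoculum is 1.0 × 10^4 cfu per well, from a saline-adjusted suspension of 1.0 × 10^5 cfu/ml. Compounds are dissolved in DMSO. Incubated 24 h at 28 C. MIC is the lowest concentration with no visible growth under a binocular microscope. MBC is read by subculture into fresh broth for 72 h, with no growth taken as 99.5% kill. OD is read at 655 nm.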

Escherichia coli [2] = experiment: Antimicrobial activity against Escherichia coli after 24 hrs by microdilution technique; assay type: functional; procedure, shortened: as §1
Escherichia coli [3] = experiment: Antimicrobial activity against Escherichia coli at 10 ug/disk after 24 hrs by disk diffusion assay; assay type: functional
Procedure, shortened: (§2)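 Disc diffusion on 4 mm filter discs. Bacteria are grown overnight in LB at 28 C, then adjusted in saline to 1.0 × 10^5 cfu/ml. The suspension is mixed into top agar over peptone agar plates. Plates are incubated 24 h at 28 C, and growth-inhibition zone diameter is measured. Streptomycin and ampicillin controls are applied from a 1 mg/ml stock. Tests are done in duplicate.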

Micrococcus flavus [4] = experiment: Antimicrobial activity against Micrococcus flavus at 1 umol/spot after 18 hrs by TLC-bioautographic method; assay type: functional
Procedure, shortened: (§3)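 TLC bioautography. Samples are spotted on silica gel TLC plates, then sprayed with bacteria (1.0 × 10^5 cfu/ml) in tryptic soy broth. Plates are incubated 18 h at 37 C and sprayed with 3% aqueous p-iodonitrotetrazolium violet. After a further 3 h, growth is stopped with 70% EtOH. White zones on a pink background are scored as inhibition-zone diameter with standard errors.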

Enterobacter cloacae [5] = experiment: Antimicrobial activity against Enterobacter cloacae at 1 umol/disk after 24 hrs by disk diffusion assay; assay type: functional; procedure, shortened: as §2
Salmonella typhimurium [6] = experiment: Antimicrobial activity against Salmonella Typhimurium at 1 umol/disk after 24 hrs by disk diffusion assay; assay type: functional, organism-based; conditions: Salmonella enterica subsp. enterica serovar Typhimurium; procedure, shortened: as §2
Pseudomonas aeruginosa [7] = experiment: Antimicrobial activity against Pseudomonas aeruginosa at 1 umol/spot after 18 hrs by TLC-bioautographic method; assay type: functional; procedure, shortened: as §3
Listeria monocytogenes [8] = experiment: Antimicrobial activity against Listeria monocytogenes at 1 umol/disk after 24 hrs by disk diffusion assay; assay type: functional; procedure, shortened: as §2
Bacillus cereus [9] = experiment: Antimicrobial activity against Bacillus cereus after 24 hrs by microdilution technique; assay type: functional; procedure, shortened: as §1
Escherichia coli [10] = experiment: Antimicrobial activity against Escherichia coli at 1 umol/disk after 24 hrs by disk diffusion assay; assay type: functional; procedure, shortened: as §2
Pseudomonas aeruginosa [11] = experiment: Antimicrobial activity against Pseudomonas aeruginosa at 10 ug/disk after 24 hrs by disk diffusion assay; assay type: functional; procedure, shortened: as §2
Listeria monocytogenes [12] = experiment: Antimicrobial activity against Listeria monocytogenes at 10 ug/disk after 24 hrs by disk diffusion assay; assay type: functional; procedure, shortened: as §2
Bacillus cereus [13] = experiment: Antimicrobial activity against Bacillus cereus at 1 umol/spot after 18 hrs by TLC-bioautographic method; assay type: functional; procedure, shortened: as §3
Staphylococcus aureus [14] = experiment: Antimicrobial activity against Staphylococcus aureus after 24 hrs by microdilution technique; assay type: functional; procedure, shortened: as §1
Micrococcus flavus [15] = experiment: Antimicrobial activity against Micrococcus flavus at 1 umol/disk after 24 hrs by disk diffusion assay; assay type: functional; procedure, shortened: as §2
Staphylococcus aureus [16] = experiment: Antimicrobial activity against Staphylococcus aureus at 1 umol/disk after 24 hrs by disk diffusion assay; assay type: functional; procedure, shortened: as §2
Micrococcus flavus [17] = experiment: Antimicrobial activity against Micrococcus flavus at 10 ug/disk after 24 hrs by disk diffusion assay; assay type: functional; conditions: read-out: IZ; procedure, shortened: as §2
Pseudomonas aeruginosa [18] = experiment: Antimicrobial activity against Pseudomonas aeruginosa after 24 hrs by microdilution technique; assay type: functional; procedure, shortened: as §1
Listeria monocytogenes [19] = experiment: Antimicrobial activity against Listeria monocytogenes at 1 umol/spot after 18 hrs by TLC-bioautographic method; assay type: functional; procedure, shortened: as §3
Escherichia coli [20] = experiment: Antimicrobial activity against Escherichia coli at 1 umol/spot after 18 hrs by TLC-bioautographic method; assay type: functional; procedure, shortened: as §3
Staphylococcus aureus [21] = experiment: Antimicrobial activity against Staphylococcus aureus at 1 umol/spot after 18 hrs by TLC-bioautographic method; assay type: functional; procedure, shortened: as §3
Enterobacter cloacae [22] = experiment: Antimicrobial activity against Enterobacter cloacae after 24 hrs by microdilution technique; assay type: functional; procedure, shortened: as §1
Bacillus cereus [23] = experiment: Antimicrobial activity against Bacillus cereus at 10 ug/disk after 24 hrs by disk diffusion assay; assay type: functional; procedure, shortened: as §2
Enterobacter cloacae [24] = experiment: Antimicrobial activity against Enterobacter cloacae at 1 umol/spot after 18 hrs by TLC-bioautographic method; assay type: functional; procedure, shortened: as §3
Salmonella typhimurium [25] = experiment: Antimicrobial activity against Salmonella Typhimurium at 10 ug/disk after 24 hrs by disk diffusion assay; assay type: functional, organism-based; conditions: Salmonella enterica subsp. enterica serovar Typhimurium; procedure, shortened: as §2
Enterobacter cloacae [26] = experiment: Antimicrobial activity against Enterobacter cloacae at 10 ug/disk after 24 hrs by disk diffusion assay; assay type: functional; procedure, shortened: as §2
Bacillus cereus [27] = experiment: Antimicrobial activity against Bacillus cereus at 1 umol/disk after 24 hrs by disk diffusion assay; assay type: functional; procedure, shortened: as §2
Pseudomonas aeruginosa [28] = experiment: Antimicrobial activity against Pseudomonas aeruginosa at 1 umol/disk after 24 hrs by disk diffusion assay; assay type: functional; procedure, shortened: as §2
Salmonella typhimurium [29] = experiment: Antimicrobial activity against Salmonella Typhimurium at 1 umol/spot after 18 hrs by TLC-bioautographic method; assay type: functional; conditions: Salmonella enterica subsp. enterica serovar Typhimurium; procedure, shortened: as §3
Micrococcus flavus [30] = experiment: Antimicrobial activity against Micrococcus flavus after 24 hrs by microdilution technique; assay type: functional; procedure, shortened: as §1
Salmonella typhimurium [31] = experiment: Antimicrobial activity against Salmonella Typhimurium after 24 hrs by microdilution technique; assay type: functional, Salmonella enterica subsp. enterica serovar Typhimurium; conditions: Salmonella enterica; procedure, shortened: as §1
Staphylococcus aureus [32] = experiment: Antimicrobial activity against Staphylococcus aureus at 10 ug/disk after 24 hrs by disk diffusion assay; assay type: functional; procedure, shortened: as §2

N#Cc1c(-c2ccc([N+](=O)[O-])cc2)cc(-c2ccc(Nc3nc(Nc4ccccc4)nc(Nc4ccccc4)n3)cc2)nc1N
6 mm: zone of inhibition at 10 µg/disc (Micrococcus flavus [17])
169 µM: MIC (Bacillus cereus [9]) | MIC (Enterobacter cloacae [22])
0.04 millimeter: inhibition zone (IZ) (Micrococcus flavus [15])
338 µM: MIC (Escherichia coli [2]) | MBC (Bacillus cereus [9]) | MIC (Staphylococcus aureus [14]) | MBC (Enterobacter cloacae [22]) | MIC (Micrococcus flavus [30])
0.07 millimeter: inhibition zone (IZ) (Micrococcus flavus [4])
inactive: inhibition zone (IZ) (Escherichia coli [3]) | inhibition zone (IZ) (Enterobacter cloacae [5]) | inhibition zone (IZ) (Salmonella typhimurium [6]) | inhibition zone (IZ) (Listeria monocytogenes [8]) | inhibition zone (IZ) (Escherichia coli [10]) | inhibition zone (IZ) (Pseudomonas aeruginosa [11]) | inhibition zone (IZ) (Listeria monocytogenes [12]) | inhibition zone (IZ) (Bacillus cereus [13]) | inhibition zone (IZ) (Staphylococcus aureus [16]) | inhibition zone (IZ) (Escherichia coli [20]) | inhibition zone (IZ) (Staphylococcus aureus [21]) | inhibition zone (IZ) (Bacillus cereus [23]) | inhibition zone (IZ) (Salmonella typhimurium [25]) | inhibition zone (IZ) (Enterobacter cloacae [26]) | inhibition zone (IZ) (Bacillus cereus [27]) | inhibition zone (IZ) (Pseudomonas aeruginosa [28]) | inhibition zone (IZ) (Salmonella typhimurium [29]) | inhibition zone (IZ) (Staphylococcus aureus [32])
0.09 millimeter: inhibition zone (IZ) (Pseudomonas aeruginosa [7]) | inhibition zone (IZ) (Enterobacter cloacae [24])
676 µM: MBC (Listeria monocytogenes [1]) | MIC (Listeria monocytogenes [1]) | MBC (Escherichia coli [2]) | MBC (Staphylococcus aureus [14]) | MBC (Pseudomonas aeruginosa [18]) | MIC (Pseudomonas aeruginosa [18]) | MBC (Micrococcus flavus [30]) | MBC (Salmonella typhimurium [31]) | MIC (Salmonella typhimurium [31])
0.1 millimeter: inhibition zone (IZ) (Listeria monocytogenes [19])
